Columns and labels:
Liver microsomes [1] = test: Metabolic stability in human liver microsomes by glutathione trapping assay; assay type: ADME, Microsome
Rattus norvegicus [2] = test: Dose normalized AUC in rat at 3 umol/kg, iv; assay type: ADME, organism-based; details: in vivo
In short: (§1)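 Fasted male Sprague-Dawley rats given a single intravenous dose of 3 μmol/kg. Three animals per administration per compound; plasma PK parameters derived.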

[3] = Volume of distribution at steady state in rat at 3 umol/kg, iv; assay type: ADME, organism-based; details: in vivo, read-out: Vdss; in short: as §1
[4] = Half life in rat at 3 umol/kg, iv; assay type: ADME, organism-based; details: in vivo; in short: as §1
[5] = Half life in rat at 10 umol/kg, po; assay type: ADME, organism-based; details: in vivo
In short: (§2)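 Fasted male Sprague-Dawley rats dosed per orally at 10 µmol/kg. Three animals per administration per compound; plasma exposure and PK parameters derived.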

[6] = Clearance in rat at 3 umol/kg, iv; assay type: ADME, organism-based; details: in vivo; in short: as §1
Rattus norvegicus [7] = test: Dose normalised AUC in rat at 10 umol/kg, po; assay type: ADME, organism-based; details: in vivo; in short: as §2
[8] = Tmax in rat at 10 umol/kg, po; assay type: ADME, organism-based; details: in vivo; in short: as §2
[9] = Cmax in rat at 10 umol/kg, po; assay type: ADME, organism-based; set-up: dose 10 umol/kg, route oral; details: in vivo; in short: as §2
[10] = Oral bioavailability in rat at 10 umol/kg; assay type: ADME, organism-based; details: in vivo; in short: as §2
Liver microsomes [11] = test: Intrinsic clearance in human liver microsomes; assay type: ADME, Microsome
Liver microsomes [12] = test: Intrinsic clearance in rat liver microsomes; assay type: ADME, Microsome
[13] = Oral bioavailability in rat in presence of 1-aminobenzotriazole; details: in vivo

Structure (SMILES)	Stability (Liver microsomes [1])	CLH (Liver microsomes [11]) [µL/min/µg]	CLH (Liver microsomes [12]) [µL/min/µg]	also measured
COc1ncc(-c2cccc3c2C[C@H](NC(=O)c2ccc(OCCC(F)(F)F)nc2)CO3)cn1	Stable	–	–	AUC/dose (Rattus norvegicus [2]): 1.2 kg·h/L; Vd [3]: 7.2 L/kg; half-life [4]: 6.4 h; half-life [5]: 7.6 h; clearance [6]: 14 mL/min/kg; AUC/dose (Rattus norvegicus [7]): 0.32 kg·h/L; Tmax [8]: 4.8 h; Cmax [9]: 230 nM; bioavailability [10]: 26%
COc1cnc(-c2ccc(Cl)cc2CCNC(=O)c2ccc(COCC(F)(F)F)nc2)cn1	–	72	–	–
Cc1ncc(-c2ccccc2CCNC(=O)c2ccc(C(=O)NCCCC(F)(F)F)nc2)cn1	Unstable	11	< 10	–
COc1ncc(-c2ccccc2C(F)(F)CNC(=O)c2ccc(COCC(F)(F)F)nc2)cn1	Stable	< 10	13	AUC/dose (Rattus norvegicus [2]): 0.71 kg·h/L; Vd [3]: 1.4 L/kg; half-life [4]: 2 h; half-life [5]: 2.4 h; clearance [6]: 23 mL/min/kg; AUC/dose (Rattus norvegicus [7]): 0.24 kg·h/L; Tmax [8]: 0.75 h; Cmax [9]: 840 nM; bioavailability [10]: 34%
COc1ncc(-c2c(C)ccc(F)c2CCNC(=O)c2ccc(OCC(F)(F)F)nc2)cn1	Stable	74	35	–
COc1cnc(-c2c(C)ccc(F)c2CCNC(=O)c2ccc(COCC(F)(F)F)nc2)cn1	Unstable	61	88	AUC/dose (Rattus norvegicus [2]): 0.91 kg·h/L; Vd [3]: 1.5 L/kg; half-life [4]: 0.9 h; half-life [5]: 3.6 h; clearance [6]: 19 mL/min/kg; AUC/dose (Rattus norvegicus [7]): 0.03 kg·h/L; Tmax [8]: 1.5 h; Cmax [9]: 530 nM; bioavailability [10]: 4%
COc1cnc(-c2c(F)ccc(F)c2CCNC(=O)c2ccc(COCC(F)(F)F)nc2)cn1	Stable	44	45	AUC/dose (Rattus norvegicus [2]): 1.3 kg·h/L; Vd [3]: 0.85 L/kg; half-life [4]: 0.9 h; half-life [5]: 3 h; clearance [6]: 13 mL/min/kg; AUC/dose (Rattus norvegicus [7]): 0.06 kg·h/L; Tmax [8]: 0.67 h; Cmax [9]: 160 nM; bioavailability [10]: 5%
Cc1cnc(-c2c(F)ccc(F)c2CCNC(=O)c2ccc(COCC(F)(F)F)nc2)cn1	Stable	21	< 10	AUC/dose (Rattus norvegicus [2]): 0.68 kg·h/L; Vd [3]: 1.74 L/kg; half-life [4]: 5.9 h; half-life [5]: 2.3 h; clearance [6]: 24.6 mL/min/kg; AUC/dose (Rattus norvegicus [7]): 0.05 kg·h/L; Tmax [8]: 0.5 h; Cmax [9]: 250 nM; bioavailability [10]: 7%; bioavailability [13]: 40%
COc1cnc(-c2c(OC)ccc(F)c2CCNC(=O)c2ccc(COCC(F)(F)F)nc2)cn1	–	46	67	–
COc1ncc(-c2ccc(C)nc2CCNC(=O)c2ccc(OCCC(F)(F)F)nc2)cn1	Stable	< 10	< 10	–
COc1ncc(-c2cc(C)cnc2CCNC(=O)c2ccc(COCC(F)(F)F)nc2)cn1	–	< 10	< 10	–
COc1ncc(-c2cccnc2C(C)CNC(=O)c2ccc(OCCC(F)(F)F)nc2)cn1 (stereo unspecified)	–	< 10	< 10	–
COc1ncc(-c2cccnc2C(F)(F)CNC(=O)c2ccc(OCCC(F)(F)F)nc2)cn1	–	< 10	< 10	–
COc1cnc(-c2ccccc2C(F)(F)CNC(=O)c2ccc(COCC(F)(F)F)nc2)cn1	Stable	< 10	16	AUC/dose (Rattus norvegicus [2]): 1.5 kg·h/L; Vd [3]: 0.72 L/kg; half-life [4]: 1.2 h; half-life [5]: 2.8 h; clearance [6]: 11 mL/min/kg; AUC/dose (Rattus norvegicus [7]): 0.41 kg·h/L; Tmax [8]: 0.33 h; Cmax [9]: 1400 nM; bioavailability [10]: 27%
COc1cnc(-c2cccc(F)c2C(F)(F)CNC(=O)c2ccc(COCC(F)(F)F)nc2)cn1	Stable	< 10	24	–

More lines, main results first:

Stability (Liver microsomes [1])	CLH (Liver microsomes [11]) [µL/min/µg]	CLH (Liver microsomes [12]) [µL/min/µg]	Structure (SMILES)	also measured
–	17	> 500	COc1ncc(-c2ccccc2CCNC(=O)c2ccc(OCCC(F)(F)F)nc2)cn1	–
Unstable	124	129	COc1cnc(-c2ccccc2CCNC(=O)c2ccc(OCCC(F)(F)F)nc2)cn1	–
–	210	270	O=C(NCCc1ccccc1-c1cnc(OC(F)F)cn1)c1ccc(OCCC(F)(F)F)nc1	–
Unstable	160	> 500	O=C(NCCc1ccccc1-c1cccnc1)c1ccc(OCCC(F)(F)F)nc1	–
Unstable	11	> 500	Cc1ncc(-c2ccccc2CCNC(=O)c2ccc(OCCC(F)(F)F)nc2)cn1	–
–	10	130	O=C(NCCc1ccccc1-c1ccc(CO)nc1)c1ccc(OCCC(F)(F)F)nc1	–
Unstable	< 10	< 10	Cc1ncc(-c2ccccc2CCNC(=O)c2ccc(COCC(F)(F)F)nc2)cn1	–
–	23	< 10	Cc1ncc(-c2ccccc2CCNC(=O)c2ccc(OCCOCC(F)(F)F)nc2)cn1	–
–	15	< 10	Cc1ncc(-c2ccccc2CCNC(=O)c2ccc(CNCCC(F)(F)F)nc2)cn1	–
Stable	65	32	COc1ncc(-c2cccc(C)c2CCNC(=O)c2ccc(OCCC(F)(F)F)nc2)cn1	AUC/dose (Rattus norvegicus [2]): 0.33 kg·h/L; Vd [3]: 2.4 L/kg; half-life [4]: 0.98 h; half-life [5]: 2.4 h; clearance [6]: 50 mL/min/kg; AUC/dose (Rattus norvegicus [7]): 0.002 kg·h/L; Tmax [8]: 0.25 h; Cmax [9]: 20 nM; bioavailability [10]: 0.6%
Unstable	< 10	13	COc1ncc(-c2cccc(F)c2CCNC(=O)c2ccc(OCCC(F)(F)F)nc2)cn1	–
Unstable	17	< 10	COc1ncc(-c2cccc(Cl)c2CCNC(=O)c2ccc(OCCC(F)(F)F)nc2)cn1	–
–	45	17	COc1ncc(-c2cccc(OC)c2CCNC(=O)c2ccc(OCCC(F)(F)F)nc2)cn1	–
–	40	150	COc1ccc(CCNC(=O)c2ccc(OCCC(F)(F)F)nc2)c(-c2cnc(OC)nc2)c1	–
Stable	< 10	24	COc1ncc(-c2cccc(C#N)c2CCNC(=O)c2ccc(OCCC(F)(F)F)nc2)cn1	–
–	< 10	190	COc1ncc(-c2cccc(OC(F)F)c2CCNC(=O)c2ccc(OCCC(F)(F)F)nc2)cn1	–
–	100	230	COc1ncc(-c2c(C)ccc(F)c2CCNC(=O)c2ccc(OCCC(F)(F)F)nc2)cn1	–
Stable	< 10	< 10	COc1ncc(-c2cccnc2CCNC(=O)c2ccc(OCCC(F)(F)F)nc2)cn1	–
